Measurements published in ChEMBL document CHEMBL3286245, “Synthesis and antitumor activity of pyrido [2,3-d]pyrimidine and pyrido[2,3-d] [1,2,4]triazolo[4,3-a]pyrimidine derivatives that induce apoptosis through G1 cell-cycle arrest” (Eur J Med Chem, 2014).
pIC50: −log10 of the molar value. Active and inactive are the calls of the source. The rule behind the calls is not given here.

Assays:
A549 [1] = assay: Cytotoxicity against human A549 cells after 48 hrs by sulforhodamine B assay; type: functional, cell-based; conditions: A549, 48 h
Summary of the method: (§1)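 Exponentially growing cells harvested with 0.25% trypsin-EDTA, seeded at 1000–2000 cells/well in supplemented DMEM, left 24 h, then exposed 48 h to a concentration series; 5-fluorouracil as reference. Fixed with 10% TCA 1 h at 4 °C, stained 10 min with 0.4% SRB in 1% acetic acid, dye solubilized in Tris-HCl, OD read at 564 nm. IC50 from Boltzmann sigmoidal nonlinear fit; means of at least three experiments.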

PC-3 [2] = assay: Cytotoxicity against human PC3 cells after 48 hrs by sulforhodamine B assay; type: functional, cell-based; conditions: PC-3, 48 h; summary of the method: as §1
MCF7 = assay: Cytotoxicity against human MCF7 cells after 48 hrs by sulforhodamine B assay; type: functional, cell-based; conditions: MCF7, 48 h; summary of the method: as §1
HepG2 = assay: Cytotoxicity against human HepG2 cells after 48 hrs by sulforhodamine B assay; type: functional, cell-based; conditions: HepG2, 48 h; summary of the method: as §1
A549 [3] = assay: Ratio of 5-fluorouracil IC50 to compound IC50 for human A549 cells; type: functional
PC-3 [4] = assay: Induction of apoptosis in human PC3 cells assessed as wrinkled cells at IC50 after 24 hrs by acridine orange/ethidium bromide staining-based fluorescence microscopic analysis; type: functional, cell-based
PC-3 [5] = assay: Induction of apoptosis in human PC3 cells assessed as condensed and fragmented chromatin at IC50 after 24 hrs by acridine orange/ethidium bromide staining-based fluorescence microscopic analysis; type: functional, cell-based
PC-3 [6] = assay: Induction of apoptosis in human PC3 cells assessed as condensed and fragmented chromatin at IC50 after 48 hrs by acridine orange/ethidium bromide staining-based fluorescence microscopic analysis; type: functional, cell-based
PC-3 [7] = assay: Induction of apoptosis in human PC3 cells assessed as increase in caspase-3 level at IC50 uM after 24 hrs by sandwich enzyme immunoassay relative to control; type: functional
PC-3 [8] = assay: Induction of apoptosis in human PC3 cells assessed as increase in caspase-3 level at IC50 uM after 48 hrs by sandwich enzyme immunoassay relative to control; type: functional
PC-3 [9] = assay: Cell cycle arrest in human PC3 cells assessed as accumulation at G0/G1 phase at IC50 after 24 hrs by propidium iodide staining-based flow cytometric analysis; type: functional
PC-3 [10] = assay: Cell cycle arrest in human PC3 cells assessed as reduction in accumulation at S phase at IC50 after 24 hrs by propidium iodide staining-based flow cytometric analysis; type: functional
PC-3 [11] = assay: Cell cycle arrest in human PC3 cells assessed as reduction in accumulation at G2/M phase at IC50 after 24 hrs by propidium iodide staining-based flow cytometric analysis; type: functional
PC-3 [12] = assay: Cell cycle arrest in human PC3 cells assessed as increase in accumulation at pre-G phase at IC50 after 48 hrs by propidium iodide staining-based flow cytometric analysis; type: functional
[13] = biological target: Cyclin-dependent kinase 4/cyclin D1 (Homo sapiens) (UniProt P11802+P24385); assay: Inhibition of CDK4/cyclin D1 (unknown origin) at 10 uM after 20 to 30 mins by scintillation counting analysis relative to control; type: protein-complex assay
[14] = biological target: T1, CDK6/cyclin D1 (Homo sapiens) (UniProt P24385+Q00534); assay: Inhibition of CDK6/cyclin D1 (unknown origin) at 1 uM after 20 to 30 mins by scintillation counting analysis relative to control; type: protein-complex assay
[15] = biological target: T1, CDK6/cyclin D1 (Homo sapiens); assay: Inhibition of CDK6/cyclin D1 (unknown origin) at 10 uM after 20 to 30 mins by scintillation counting analysis relative to control; type: protein-complex assay
PC-3 [16] = assay: Upregulation of p21 protein level in human PC3 cells at IC50 after 48 hrs by immunocytochemical analysis; type: functional, cell-based
PC-3 [17] = assay: Upregulation of p21 protein level in human PC3 cells at IC50 after 48 hrs by Western blotting analysis relative to control; type: functional

| Structure (SMILES) | pIC50 (A549 [1]) | pIC50 (PC-3 [2]) | also measured |
| --- | --- | --- | --- |
| O=c1[nH][nH]c2nc3nc(-c4cccs4)cc(-c4ccccc4)c3c(=O)n12 | 4.83 | 4.90 |  |
| Cc1n[nH]c2nc3nc(-c4cccs4)cc(-c4ccccc4)c3c(=O)n12 | 4.26 | 4.08 |  |
| Cc1ccc(/C=N/Nc2nc3nc(-c4cccs4)cc(-c4ccccc4)c3c(=O)[nH]2)cc1 | 4.25 | 6.20 |  |
| CC(=O)c1nn(-c2ccc(C)cc2)c2nc3nc(-c4cccs4)cc(-c4ccccc4)c3c(=O)n12 | 4.71 | 4.77 |  |
| Nc1n[nH]c2nc3nc(-c4cccs4)cc(-c4ccccc4)c3c(=O)n12 | 4.36 | 4.91 |  |
| O=c1c2c(-c3ccccc3)cc(-c3cccs3)nc2nc2[nH]ncn12 | 4.66 | 4.93 |  |
| COc1ccc(-n2nc(C(C)=O)n3c(=O)c4c(-c5ccccc5)cc(-c5cccs5)nc4nc23)cc1 | 4.61 | 4.71 |  |
| CC(=O)c1nn(-c2ccccc2)c2nc3nc(-c4cccs4)cc(-c4ccccc4)c3c(=O)n12 | 4.23 | 4.49 |  |
| CC(=O)c1nn(-c2ccc(F)cc2)c2nc3nc(-c4cccs4)cc(-c4ccccc4)c3c(=O)n12 | 4.41 | 4.44 |  |
| O=c1[nH]c(N/N=C/c2ccc(F)cc2)nc2nc(-c3cccs3)cc(-c3ccccc3)c12 | 5.47 | 5.81 |  |
| CCOC(=O)c1nn(-c2ccc(S(N)(=O)=O)cc2)c2nc3nc(-c4cccs4)cc(-c4ccccc4)c3c(=O)n12 | 4.78 | 5.15 |  |
| CCOC(=O)c1nn(-c2ccc(Cl)cc2)c2nc3nc(-c4cccs4)cc(-c4ccccc4)c3c(=O)n12 | 4.14 | 4.43 |  |
| CC(=O)c1nn(-c2ccc(S(N)(=O)=O)cc2)c2nc3nc(-c4cccs4)cc(-c4ccccc4)c3c(=O)n12 | 6.39 | 6.44 | pIC50 (MCF7): 4.42; pIC50 (HepG2): 4.25; Ratio IC50 (A549 [3]): 10; Activity (PC-3 [4]): Active; Activity (PC-3 [5]): Active; Activity (PC-3 [6]): Active; fold change (FC) (PC-3 [7]): 1.5; fold change (FC) (PC-3 [8]): 2; Activity (PC-3 [9]): Active; Activity (PC-3 [10]): Active; Activity (PC-3 [11]): Active; Activity (PC-3 [12]): Active; inhibition [13]: 5%; inhibition [14]: 2%; inhibition [15]: 1%; Activity (PC-3 [16]): Active; fold change (FC) (PC-3 [17]): 1.7 |
| CCOC(=O)c1nn(-c2ccc(C)cc2)c2nc3nc(-c4cccs4)cc(-c4ccccc4)c3c(=O)n12 | 4.42 | 4.48 |  |
| COc1ccc(/C=N/Nc2nc3nc(-c4cccs4)cc(-c4ccccc4)c3c(=O)[nH]2)cc1 | 4.73 | 4.74 |  |
| CC(=O)c1nn(-c2ccc(Cl)cc2)c2nc3nc(-c4cccs4)cc(-c4ccccc4)c3c(=O)n12 | 4.51 | 4.64 |  |
| O=c1[nH]c(N/N=C/c2ccc(Cl)cc2)nc2nc(-c3cccs3)cc(-c3ccccc3)c12 | 4.39 | 4.62 |  |
| CCOC(=O)c1nn(-c2ccccc2)c2nc3nc(-c4cccs4)cc(-c4ccccc4)c3c(=O)n12 | 4.57 | 4.47 |  |
| O=c1[nH]cc(F)c(=O)[nH]1 [FLUOROURACIL] | 5.38 | 4.92 |  |
| O=c1c2c(-c3ccccc3)cc(-c3cccs3)nc2nc2[nH][nH]c(=S)n12 | 4.27 | 4.49 |  |
| O=c1[nH]c(N/N=C/c2ccccc2)nc2nc(-c3cccs3)cc(-c3ccccc3)c12 | 4.49 | 4.57 |  |
